We go through 42 molecules from ChEMBL document CHEMBL1155273, “Search for new pharmacophores for antimalarial activity. Part III: synthesis and bioevaluation of new 6-thioureido-4-anilinoquinazolines” (Eur J Med Chem, 2009).

One assay relates to Plasmodium falciparum. Description: Antimalarial activity against chloroquine-sensitive Plasmodium falciparum 3D7. Type of assay: functional, organism-based.
Assay [1] in a line: Selectivity index, ratio of CC50 for african green monkey (Cercopithecus aethiops) Vero cells to IC50 for chloroquine-sensitive Plasmodium falciparum 3D7. The class given is functional.
Assay [2] deals with Plasmodium yoelii nigeriensis. Nature of the assay: Antimalarial activity against multidrug-resistant Plasmodium yoelii nigeriensis infected Swiss mice (Mus musculus) assessed as survival at 100 mg/kg, perorally for 4 days measured on day 7. Type of assay: functional, organism-based. The arrangement: dose 100 mg/kg. Summed up: (§1)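 Swiss mice infected on day 0 with P. yoelii nigeriensis MDR (N67, chloroquine-resistant) parasitized cells. Groups of five mice received the test compound orally as an aqueous suspension at 50 or 100 mg/kg from day 0 to 4; five controls received vehicle only. Parasitaemia was read from tail-vein thin blood smears on days 4, 7, 14, 21 and 28, or until death.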

Assay [3] deals with Plasmodium yoelii nigeriensis. Description: Antimalarial activity against multidrug-resistant Plasmodium yoelii nigeriensis infected Swiss mice (Mus musculus) assessed as suppression in parasitaemia at 100 mg/kg, perorally for 4 days measured on day 4. Type of assay: functional. The conditions noted are these: 96 h, route oral. The procedure, abridged:
as §1

For assay [4], the system named is Plasmodium yoelii nigeriensis. Description: Antimalarial activity against multidrug-resistant Plasmodium yoelii nigeriensis infected Swiss mice (Mus musculus) assessed as suppression in parasitaemia at 100 mg/kg, perorally for 4 days measured on day 7. The conditions noted are these: route oral. Type of assay: functional. Summed up: as §1
Assay [5] relates to Plasmodium yoelii nigeriensis. Description: Antimalarial activity against multidrug-resistant Plasmodium yoelii nigeriensis infected Swiss mice (Mus musculus) assessed as survival at 100 mg/kg, perorally for 4 days measured on day 28. Type of assay: functional. The conditions noted are these: route oral. Summed up:
as §1

SMILES strings stand for the structures. Values after ≈ are worked out from the molar mass of the structure shown. Active and inactive are the calls of the source.

As to `COc1ccc(Nc2ncnc3ccc(NC(=S)Nc4cccc(C#N)c4)cc23)cc1`, in the assay with Plasmodium falciparum, the MIC (in general, the smallest concentration in the dilution series that meets the test's criterion for growth inhibition) was above 10 µg/mL.
As to `COc1ccc(Nc2ncnc3ccc(NC(=S)Nc4cccc5ccccc45)cc23)cc1OC`, in the assay with Plasmodium falciparum, half-maximal inhibition (IC50) was put at 0.207 µg/mL (≈ 0.43 µM) and 2 µg/mL (≈ 4.15 µM) was the least that counted as inhibitory (MIC). For the same molecule, the “Ratio CC50/IC50” value in assay [1] amounted to 133.8.
As for `FC(F)(F)c1cccc(Nc2ncnc3ccc(NC(=S)Nc4ccc(Cl)cc4)cc23)c1`, it took 10 µg/mL (≈ 21.1 µM) to inhibit growth against Plasmodium falciparum (MIC).
As to `FC(F)(F)c1cccc(Nc2ncnc3ccc(NC(=S)Nc4ccc(Br)cc4)cc23)c1`, the outcome in assay [2] was inactive. For the same molecule, in the assay with Plasmodium falciparum, the IC50 (usually the midpoint of a concentration-inhibition curve) worked out at 0.0392 µg/mL (≈ 0.0756 µM) and the minimum inhibitory concentration (MIC) amounted to 2 µg/mL (≈ 3.86 µM). Besides, the inhibition in vivo (in general, the share of the control response that was lost under treatment) at 100 mg/kg in assay [3] was determined as 9.78%. For the same molecule, the “Ratio CC50/IC50” value in assay [1] was determined as 67.1.
`COc1cccc(Nc2ncnc3ccc(NC(=S)Nc4ccc(Cl)cc4)cc23)c1` showed an MIC with Plasmodium falciparum of 10 µg/mL (≈ 22.9 µM).
In the assay on Plasmodium falciparum, `COc1ccc(Nc2ncnc3ccc(NC(=S)Nc4cccc(Cl)c4)cc23)cc1OC` came in with an MIC of 10 µg/mL (≈ 21.5 µM).
Consider `N#Cc1cccc(NC(=S)Nc2ccc3ncnc(Nc4cccc(C(F)(F)F)c4)c3c2)c1`, for which, in the assay with Plasmodium falciparum, the half-maximal inhibitory concentration (IC50) is 0.443 µg/mL (≈ 0.954 µM) and the minimum inhibitory concentration (MIC) turned out to be 2 µg/mL (≈ 4.31 µM). In assay [1], the “Ratio CC50/IC50” value is reported as 5.5.
For `COc1ccc(Nc2ncnc3ccc(NC(=S)Nc4ccc(Br)cc4)cc23)cc1OC`, in the assay with Plasmodium falciparum, the IC50 turned out to be 0.683 µg/mL (≈ 1.34 µM) and the minimum inhibitory concentration (MIC) amounted to 2 µg/mL (≈ 3.92 µM). For the same molecule, the “Ratio CC50/IC50” value in assay [1] came out at 85.7.
Consider `N#Cc1cccc(NC(=S)Nc2ccc3ncnc(Nc4cccc(Cl)c4)c3c2)c1`, for which the MIC in the assay with Plasmodium falciparum was above 10 µg/mL.
Consider `COc1ccc(Nc2ncnc3ccc(NC(=S)Nc4ccccc4)cc23)cc1OC`, for which, in the assay with Plasmodium falciparum, 0.303 µg/mL (≈ 0.702 µM) corresponded to half-maximal inhibition (IC50) and the MIC was determined as 2 µg/mL (≈ 4.63 µM). The “Ratio CC50/IC50” value in assay [1] was determined as 90.
As to `S=C(Nc1ccc(Cl)cc1)Nc1ccc2ncnc(Nc3ccccc3)c2c1`, inhibition of growth against Plasmodium falciparum (MIC) required 2 µg/mL (≈ 4.93 µM).
In the assay with Plasmodium falciparum, `Fc1cccc(NC(=S)Nc2ccc3ncnc(Nc4ccccc4)c3c2)c1` displayed an IC50 of 0.792 µg/mL (≈ 2.03 µM) and a minimum inhibitory concentration (MIC) of 2 µg/mL (≈ 5.14 µM). Moreover, the “Ratio CC50/IC50” value in assay [1] came out at 70.3.
Take `S=C(Nc1cccc(Cl)c1)Nc1ccc2ncnc(Nc3cccc(Cl)c3)c2c1`: in the assay with Plasmodium falciparum, the midpoint of inhibition, the IC50, lay at 0.0088 µg/mL (≈ 0.02 µM). The same molecule yielded an MIC against Plasmodium falciparum of 2 µg/mL (≈ 4.54 µM). In addition, the inhibition in vivo at 100 mg/kg in assay [4] came out at 16.1%; in assay [3], 77.2%. Further, in assay [1], the “Ratio CC50/IC50” value is on record as 556.3.
With `S=C(Nc1ccccc1)Nc1ccc2ncnc(Nc3ccccc3)c2c1`, inhibition of growth against Plasmodium falciparum (MIC) required 2 µg/mL (≈ 5.38 µM).
Turning to `COc1ccc(Nc2ncnc3ccc(NC(=S)Nc4ccc(Br)cc4)cc23)cc1`, in the assay on Plasmodium falciparum, 0.0502 µg/mL (≈ 0.104 µM) corresponded to half-maximal inhibition (IC50) and the MIC was found to be 2 µg/mL (≈ 4.16 µM). In addition, the “Ratio CC50/IC50” value in assay [1] worked out at 114.9.
On to `COc1cccc(Nc2ncnc3ccc(NC(=S)Nc4cccc(F)c4)cc23)c1`, for which, in the assay with Plasmodium falciparum, the IC50 amounted to 0.0267 µg/mL (≈ 0.0636 µM) and the MIC was determined as 1 µg/mL (≈ 2.38 µM). For the same molecule, in assay [1], the “Ratio CC50/IC50” value was 510.7.
In the assay with Plasmodium falciparum, `COc1ccc(Nc2ncnc3ccc(NC(=S)Nc4cccc(F)c4)cc23)cc1` yielded an IC50 of 0.0532 µg/mL (≈ 0.127 µM) and an MIC of 2 µg/mL (≈ 4.77 µM). Also, in assay [1], the “Ratio CC50/IC50” value is on record as 206.4.
Consider `FC(F)(F)c1cccc(Nc2ncnc3ccc(NC(=S)Nc4cccc(Cl)c4)cc23)c1`, for which the MIC against Plasmodium falciparum worked out at 10 µg/mL (≈ 21.1 µM).
Molecule `S=C(Nc1ccc(Cl)cc1)Nc1ccc2ncnc(Nc3cccc(Cl)c3)c2c1` returned an MIC in the assay on Plasmodium falciparum of 10 µg/mL (≈ 22.7 µM).
`Fc1cccc(NC(=S)Nc2ccc3ncnc(Nc4cccc(C(F)(F)F)c4)c3c2)c1` had an MIC against Plasmodium falciparum of 10 µg/mL (≈ 21.9 µM).
With `COc1ccc(Nc2ncnc3ccc(NC(=S)Nc4cccc5ccccc45)cc23)cc1`, the MIC against Plasmodium falciparum was 10 µg/mL (≈ 22.1 µM).
For `COc1ccc(Nc2ncnc3ccc(NC(=S)Nc4ccccc4)cc23)cc1`, in the assay on Plasmodium falciparum, 0.243 µg/mL (≈ 0.604 µM) corresponded to half-maximal inhibition (IC50) and the MIC stood at 2 µg/mL (≈ 4.98 µM). In assay [1], the “Ratio CC50/IC50” value came to 80.4.
In the assay on Plasmodium falciparum, `Fc1cccc(NC(=S)Nc2ccc3ncnc(Nc4cccc(Cl)c4)c3c2)c1` registered an MIC of 10 µg/mL (≈ 23.6 µM). Moreover, the inhibition in vivo at 100 mg/kg in assay [4] was found to be 61.1%; in assay [3] it was 85.7%.
Molecule `S=C(Nc1ccc2ncnc(Nc3cccc(Cl)c3)c2c1)Nc1cccc2ccccc12` returned an MIC in the assay with Plasmodium falciparum of 10 µg/mL (≈ 21.9 µM).
Consider `COc1ccc(Nc2ncnc3ccc(NC(=S)Nc4cccc(Cl)c4)cc23)cc1`, for which, in the assay on Plasmodium falciparum, the MIC was above 10 µg/mL.
As to `COc1cccc(Nc2ncnc3ccc(NC(=S)Nc4ccc(Br)cc4)cc23)c1`, in the assay on Plasmodium falciparum, the IC50 turned out to be 0.106 µg/mL (≈ 0.22 µM). Moreover, the minimum inhibitory concentration (MIC) against Plasmodium falciparum worked out at 1 µg/mL (≈ 2.08 µM). Also, the Activity in assay [5] came to 50%. Besides, the inhibition in vivo at 100 mg/kg in assay [4] is 99.9%; in assay [3] it was 100%. The “Ratio CC50/IC50” value in assay [1] is recorded as 187.
For `S=C(Nc1cccc(Cl)c1)Nc1ccc2ncnc(Nc3ccccc3)c2c1`, in the assay on Plasmodium falciparum, the IC50 turned out to be 0.813 µg/mL (≈ 2 µM) and the minimal inhibitory concentration (MIC) was determined as 2 µg/mL (≈ 4.93 µM). In assay [1], the “Ratio CC50/IC50” value is given as 29.
As to `COc1ccc(Nc2ncnc3ccc(NC(=S)Nc4cccc(C#N)c4)cc23)cc1OC`, in the assay with Plasmodium falciparum, the MIC worked out at 10 µg/mL (≈ 21.9 µM).
With `COc1cccc(Nc2ncnc3ccc(NC(=S)Nc4ccccc4)cc23)c1`, in the assay with Plasmodium falciparum, the IC50 stood at 0.258 µg/mL (≈ 0.643 µM) and the MIC stood at 2 µg/mL (≈ 4.98 µM). Further, in assay [1], the “Ratio CC50/IC50” value came out at 38.7.
With `COc1cccc(Nc2ncnc3ccc(NC(=S)Nc4cccc(Cl)c4)cc23)c1`, inhibition with Plasmodium falciparum was half-maximal at 0.0115 µg/mL (≈ 0.0264 µM) (IC50). The MIC in the assay on Plasmodium falciparum came to 2 µg/mL (≈ 4.59 µM). Also, the inhibition in vivo at 100 mg/kg in assay [4] was 28.4%; in assay [3] it was 46.5%. In assay [1], the “Ratio CC50/IC50” value turned out to be 1615.3.
`S=C(Nc1ccc(Br)cc1)Nc1ccc2ncnc(Nc3ccccc3)c2c1` came in with an MIC in the assay with Plasmodium falciparum of 10 µg/mL (≈ 22.2 µM).
`COc1cccc(Nc2ncnc3ccc(NC(=S)Nc4cccc5ccccc45)cc23)c1` showed an MIC against Plasmodium falciparum of 10 µg/mL (≈ 22.1 µM).
For `COc1cccc(Nc2ncnc3ccc(NC(=S)Nc4cccc(C#N)c4)cc23)c1`, in the assay on Plasmodium falciparum, the half-inhibitory concentration (IC50) worked out at 0.021 µg/mL (≈ 0.0492 µM) and the MIC worked out at 1 µg/mL (≈ 2.34 µM). In addition, in assay [1], the “Ratio CC50/IC50” value amounted to 453.
Molecule `COc1ccc(Nc2ncnc3ccc(NC(=S)Nc4ccc(Cl)cc4)cc23)cc1` returned an MIC in the assay with Plasmodium falciparum above 10 µg/mL.
Take `COc1ccc(Nc2ncnc3ccc(NC(=S)Nc4ccc(Cl)cc4)cc23)cc1OC`: the MIC in the assay on Plasmodium falciparum was determined as 10 µg/mL (≈ 21.5 µM).
In the case of `S=C(Nc1ccccc1)Nc1ccc2ncnc(Nc3cccc(Cl)c3)c2c1`, in the assay on Plasmodium falciparum, the MIC came out at 10 µg/mL (≈ 24.6 µM).
In turn, `N#Cc1cccc(NC(=S)Nc2ccc3ncnc(Nc4ccccc4)c3c2)c1` showed an MIC against Plasmodium falciparum above 10 µg/mL.
Consider `S=C(Nc1ccc(Br)cc1)Nc1ccc2ncnc(Nc3cccc(Cl)c3)c2c1`, for which, in the assay with Plasmodium falciparum, half-maximal inhibition (IC50) required 0.526 µg/mL (≈ 1.09 µM) and the MIC is 2 µg/mL (≈ 4.13 µM). Moreover, in assay [1], the “Ratio CC50/IC50” value is listed as 1.
`S=C(Nc1ccc2ncnc(Nc3ccccc3)c2c1)Nc1cccc2ccccc12` returned an MIC against Plasmodium falciparum of 2 µg/mL (≈ 4.74 µM).
In the case of `COc1ccc(Nc2ncnc3ccc(NC(=S)Nc4cccc(F)c4)cc23)cc1OC`, in the assay on Plasmodium falciparum, the midpoint of inhibition, the IC50, lay at 0.385 µg/mL (≈ 0.857 µM) and the MIC was 2 µg/mL (≈ 4.45 µM). Also, in assay [1], the “Ratio CC50/IC50” value came out at 63.7.
In the assay on Plasmodium falciparum, `FC(F)(F)c1cccc(Nc2ncnc3ccc(NC(=S)Nc4ccccc4)cc23)c1` returned an IC50 of 0.992 µg/mL (≈ 2.26 µM) and an MIC of 2 µg/mL (≈ 4.55 µM). Besides, the “Ratio CC50/IC50” value in assay [1] was 69.
Consider `FC(F)(F)c1cccc(Nc2ncnc3ccc(NC(=S)Nc4cccc5ccccc45)cc23)c1`, for which the MIC in the assay with Plasmodium falciparum turned out to be 10 µg/mL (≈ 20.4 µM).
